KCC2 mod – KCC2 cotransporter modulators, thallium flux, primary screen, cell-based, HEK293 KCC2, FluoZin-2 fluorescence, MLSMR; Solute carrier family 12 member 5 (Homo sapiens), Q9H2X9; KCC2 cells, thallium flux FluoZin-2 fluorescence; 190,000 tested, 2.2% active; B-score of Tl+ flux slope (higher = more flux/activation; lower = inhibition) at 10 µM;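 active means thallium flux slope and its plate-corrected score both differing from the plate sample mean at a set confidence after two filtering rounds, in either direction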;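 further: slope of fluorescence scaled to starting intensity during 10 to 20 s after thallium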
Autophagy HCS – autophagy modulators in MEF cells, primary screen, imaging, high-content, MEF GFP-LC3; calls only at 10 µM (by protocol); 190,000 tested, 0.98% active; AID 463193, 2010; MEF GFP-LC3 puncta imaging; test concentration mostly 10 µM;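 active means percentage of spot-positive cells more than 3 SD above its plate mean, without a fluorescence outlier flag or 80% toxicity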;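 further: spot-positive cell cutoff set from DMSO-treated cells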
Rad51 HR inh – human RAD51 strand exchange inhibitors, primary screen, biochemical, fluorescence | 200,000 tested, 0.085% active | DNA repair protein RAD51 homolog 1 (Homo sapiens), Q06609 | hRad51 DNA strand exchange, fluorescence dequenching | inhibition, % at 10 µM;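 active means inhibition above 40% at the single screening dose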;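 further: 0% = DMSO control wells and 100% = blanks with heterologous ssDNA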
Target sequence (Q06609 whole entry, looked up): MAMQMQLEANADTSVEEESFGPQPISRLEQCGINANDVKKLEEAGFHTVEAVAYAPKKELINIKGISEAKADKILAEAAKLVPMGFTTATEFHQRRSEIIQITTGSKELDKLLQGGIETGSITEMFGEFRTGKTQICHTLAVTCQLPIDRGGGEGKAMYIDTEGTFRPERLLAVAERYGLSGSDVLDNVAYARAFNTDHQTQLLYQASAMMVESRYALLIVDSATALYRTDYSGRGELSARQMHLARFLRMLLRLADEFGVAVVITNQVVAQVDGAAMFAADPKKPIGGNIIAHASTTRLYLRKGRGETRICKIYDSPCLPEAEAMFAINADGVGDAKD
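Test system: preformed human Rad51 ssDNA filaments. Compound dosing: single dose, 10 µM final compound. Incubation: filaments 15 min 37 °C, then compound 30 min. Technique: FRET fluorescence dequenching, excitation 485 nm, emission 520 nm. Read-out basis: percent inhibition from fluorescence, normalised to plate control and blank means. Benchmarks: plate controls and plate blanks.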
WT yeast gro inh – growth inhibition of WT strain, primary screen, mitochondrial fusion inhibitor project, WT and mutant strains, chemical genetic. mitochondrial fusion phenotypic screen. inhibition, % at 10 µM. 190,000 tested, 2.1% active; in the data active means inhibition above about 58%; tested in S. cerevisiae
Ins promoter up – insulin promoter activators in MIN6 cells, imaging, high-content screening, mouse beta cells. MIN6 insulin promoter-GFP reporter; hits give high values. z-score at 5 µM. 190,000 tested, 0.3% active;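 active means z-score above 3 at 5 µM with at least 500 cells counted in the well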
SKKanGAS inh – S. pyogenes SKKanGAS growth inhibitors in kanamycin, primary screen, streptokinase expression inhibitor project, SKKanGAS strain, BacTiter-Glo luminescence. 6 h. inhibition, % at 7.5 µM. 300,000 tested, 1.3% active;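 active means mean replicate score, as percent of positive control median, at least 50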;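 further: strain carries kanamycin resistance gene driven by streptokinase promoter and grows in 40 µg/ml kanamycin; loss of luminescence reflects streptokinase promoter inhibition or plain growth inhibition; 0% = median of DMSO wells and 100% = positive control at its reference dose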
* = called active by the depositor; i = inactive; u = inconclusive; x = not tested or not shown; + = active, no number. Hits are enriched below; roughly 4.2% of the tested compounds scored in any of these assays.

SMILES	KCC2 mod	Autophagy HCS	Rad51 HR inh	WT yeast gro inh	Ins promoter up	SKKanGAS inh
CCn1c(SCC(=O)N(C)CC(=O)Nc2ccc(OC)cc2)nnc1-c1ccco1	x	x	x	x	x	-2
CCNc1c([N+](=O)[O-])ncn1C	x	i	-1	-1	-0.75	3
Oc1ccccc1-c1cc(-c2cccc(F)c2)n[nH]1	-0.38	i	10	28	0.29	2
O=C(Nc1ccc(NC(=S)NC(=O)c2cccs2)cc1)c1ccccc1	-0.051	i	6	15	x	4
Cc1ccc(NC(=S)Nc2ccc(OC(F)F)c(Cl)c2)cc1Cl	0.93	i	-1	73*	-0.54	11
Cn1cc(Br)c(NC(=O)/C=C/C(=O)O)n1	-0.55	x	11	x	-0.04	-2
COc1cccc(C(=O)Nc2cc(NC(=O)c3ccco3)ccc2OC)c1	0.79	i	1	2	-0.41	-5
CC(=O)Nc1cccc(NC(=O)CSc2nnc3ccc(-c4ccncc4)nn23)c1	x	x	x	x	x	11
COc1ccc(/C=N/NC(=O)CCn2cnc(-c3ccccc3)c2-c2ccccc2)cc1	0.067	i	6	38	0.21	105*
Cc1cccc(C(=O)Nc2nnc(-c3ccco3)o2)c1	4.7	i	2	43	0.13	-7
O=[N+]([O-])c1ccc(O)c(/C=N/Nc2ncnc3c2cnn3-c2ccccc2)c1	x	x	x	x	x	88*
C=C(C)C1CC=C(C)/C(=N/NC(=O)COc2ccccc2Cl)C1 (stereo not drawn)	0.0032	i	4	58*	-0.32	19
CCCCCc1ccc(OCCCC[n+]2cccc(C)c2)c(CCCCC)c1	0.78	i	1	85	u	-4
CCCCNC(=O)c1sc(=S)n2c1[nH]c(=O)c1ccccc12	-1	i	-4	-7	0.15	54*
CCn1cc(C(=O)O)c(=O)c2cc(F)c(N3CCN(C(=S)Nc4ccccc4OC)CC3)cc21	-1.3	x	x	x	0.73	-2
Cc1ccc(C(=O)NC(=S)Nc2cccc3nsnc23)cc1	0.86	i	-2	-2	x	-1
Cc1ccc(-c2cc(C(=O)N3CCCc4ccccc43)no2)cc1	-1.6	i	30	64*	-0.04	-25
CCCc1ccc(-c2cc(NC(=O)CSc3nnc(N)s3)n(-c3ccccc3)n2)cc1	-1.1	i	3	0	0.69	8
CCC1(c2ccc(Cl)cc2)NC(=O)N(Cc2ccc(C(=O)OC)cc2)C1=O (stereo not drawn)	-0.81	i	5	24	-0.95	-2
O=C(O)C[C@H]1c2ccccc2S(=O)(=O)N1C1CCCC1	x	x	1	x	x	0
COc1ccc2cnn(CCOc3cc(C)ccc3C(C)C)c(=O)c2c1OC	-0.62	i	x	71*	-0.36	-5
COc1cccc(C2CC(c3cccs3)=NN2C(=O)CSc2nc3ccccc3s2)c1OC (stereo not drawn)	0.62	i	37	12	1.8	5
CCOc1ccc(NC(=O)CCc2c(C)nn(-c3ccc(N4CCCCC4)nn3)c2C)cc1	x	x	x	x	x	10
O=C(NCCCN1CCCC1=O)c1c(O)nc2sccn2c1=O	x	x	x	x	x	-4
Brc1cc2c(cc1C1Nc3ccccc3C3C=CCC31)OCO2 (stereo not drawn)	0.15	i	0	48	-0.19	64*
SMILES	KCC2 mod	Autophagy HCS	Rad51 HR inh	WT yeast gro inh	Ins promoter up	SKKanGAS inh
Clc1ccccc1/C=N/NC1=Nc2cccc3cccc1c23	-0.02	+	-21	11	0.79	-9
Cc1ccc2[nH]c3c(N4CCCCCC4)ncnc3c2c1	x	i	x	-1	-3.6	4
CSCCOC(=O)C1=C(C)Nc2ccc(C)cc2S1	x	+	9	7	x	-4
C/C(=N\NC(=O)C(c1ccccc1)c1ccccc1)c1ccccn1	1.2	+	x	56	-1.4	70*
Cc1ccc(Cn2c(O)c(N=O)c3ccccc32)cc1	1.1	i	34	48	-0.15	10
CCOc1cc(/C=N/NC(=O)COc2ccccc2C)ccc1OC(=O)c1cccs1	0.69	i	13	65*	0.2	9
N#Cc1ccccc1Cn1c(=O)n(C2CCCC2)c(=O)c2ccccc21	-1	i	6	11	0.17	2
CCC(=O)c1ccc(OC(=O)Cc2ccc(OC)cc2)cc1	x	x	x	x	x	-16
CC(C)c1cccc(C(C)C)c1OCCCCCN1CCOCC1	x	x	x	x	x	-6
Cc1ccc(Cn2ncc3c(N4CCN(c5ccccc5C)CC4)ncnc32)cc1	0.12	i	-10	65*	-0.04	17
CN(C)CCNC(=O)COc1ccc(C23CC4CC(CC(C4)C2)C3)cc1	0.056	i	-3	96*	-0.71	9
CCOC(=O)c1cnc(-n2nc(C)cc2C)nc1N(C)C	x	i	0	29	0.45	30
CCCC(C)NC(=O)c1sc2nc3n(c(=O)c2c1C)CCC3 (stereo not drawn)	0.068	i	-7	-7	0.77	-3
COC(=O)c1c(NC(=O)CN2C(=O)C(=O)N(CC(C)C)C2=O)sc2c1CCCCC2	-0.08	i	-10	11	0.57	-10
CC(=O)Nc1nnc(-c2ccc3c(c2)CCCC3)o1	0	i	-4	12	-0.3	7
CC(C)(C)c1ccc(OCCNC(=S)Nc2ccccc2)cc1	-0.65	i	-2	82*	x	5
N#CCC(=O)N/N=C/c1cc(-c2ccccc2)n(-c2ccc(Cl)cc2)c1-c1ccccc1	x	i	12	80*	-1.1	32
O=C1N/C(=C/c2ccc(N3CCCC3)cc2)C(=O)N1c1ccccc1	-0.64	+	-6	-15	0.57	-10
O=c1c2c(-c3ccccc3)csc2nc2c3ccccc3c(NCCN3CCOCC3)nn12	-0.87	+	6	17	-2.6	6
CSc1ncccc1C(=O)NC1CCN(Cc2ccccc2)CC1	x	x	x	x	x	9
CC(NC(=O)COC(=O)COc1cccc2c1OC(C)(C)C2)c1ccccc1 (stereo not drawn)	x	x	x	x	x	-3
NC(=O)c1ccc(NC(=O)COC(=O)c2c3c(nc4ccccc24)/C(=C\c2cccs2)CCC3)cc1	0.93	i	9	76*	-3.1	91*
Cc1ccnc(Nc2nc(-c3ccccc3)cs2)c1	x	x	x	x	x	39

Assay outcomes: PubChem BioAssay, several laboratories
